Experimental data pooled from the literature.
Lines come from different studies, so protocols differ.
Sample: plasma
Route: oral

For `COC(=O)N[C@@H](C)CNc1nccc(-c2cn(C(C)C)nc2-c2cc(Cl)cc(NS(C)(=O)=O)c2F)n1`, the Vd/F was 260 L (human; 50 mg, single dose).
`C[C@@H](c1ccc2nccn2c1)n1nnc2ncc(-c3cnn(C)c3)nc21` gave a Vd/F of 310 L (human; 200 mg).
For `CO[C@H]1CC[C@H](N2C(=O)CNc3ncc(-c4ccc(C(C)(C)O)nc4)nc32)CC1`, the Vd/F was 192 L (human; 15 mg, patients).
With `c1cnc2ccc(Nc3nc(NC4CC4)c4nc[nH]c4n3)cc2c1` the Vd/F was 163 L (human; 100 mg/m², patients).
The Vd/F of `C[C@@]1(c2cc(NC(=O)c3ccc(C#N)cn3)ccc2F)C=CSC(N)=N1` is reported as 235 L (human; 3 mg, single dose).
The Vd/F of `CC(C)(Sc1ccncc1-c1ccc(C#N)c2ccccc12)C(=O)O` is reported as 531 L (male human; 20 mg, single dose, fed, healthy volunteers).
With `COc1cc(C(=O)NC2CCN(C)CC2)c(F)cc1Nc1ncc(C(F)(F)F)c(Oc2cccc3c2C(=O)N(C)C3)n1` the Vd/F was 236 L (human; 100 mg, single dose, patients).
With `Cc1cc(Nc2cc(N3CCN(C)CC3)nc(/C=C/c3ccccc3)n2)n[nH]1` the Vd/F was 2280 L (human; 200 mg/m², patients).
The Vd/F of `COc1ccc([C@@H]2CN(C(=O)[C@@H](O)CO)C[C@@]2(C)[C@@H](C)O)cc1OC1CN(c2ccc(C)cn2)C1` is reported as 40.7 L (human; 0.5 mg, single dose, healthy volunteers).
`C=C(F)C(=O)N1CCN(c2nc(OC[C@@H]3CCCN3C)nc3c2CCN(c2cccc4cccc(Cl)c24)C3)C[C@@H]1CC#N` gave a Vd/F of 527 L (human; 600 mg, single dose, fasted).
For `N#CN1C[C@H](n2nc(-c3ccc(Oc4ccc(Cl)cn4)cc3)c(C(N)=O)c2N)CCC12CC2`, the Vd/F was 1230 L (human; 600 mg, fed).
`CCOc1ccc(Cc2cc([C@@H]3O[C@H](CO)[C@@H](O)[C@H](O)[C@H]3O)ccc2Cl)cc1` gave a Vd/F of 320 L (human; 10 mg, multiple doses, steady state).
